{"data": "Experimental data gathered from unrelated publications", "medium": "Caco-2", "note": "Lines come from different studies, so protocols differ."}
{"SMILES": "C=CC(=O)NC1CCN(c2ncc3ncnc(Nc4ccc(Oc5ccc6c(c5)ncn6C)c(C)c4)c3n2)CC1", "Papp A→B": "~6.8 ×10⁻⁶ cm/s"}
{"SMILES": "C[C@@H]1O[C@@H](OC[C@H]2O[C@@H](Oc3c(-c4ccc(OCCO)c(OCCO)c4)oc4cc(OCCO)cc(O)c4c3=O)[C@H](O)[C@@H](O)[C@@H]2O)[C@H](O)[C@H](O)[C@H]1O", "conditions": "100 µg/mL, 2 h", "Papp A→B": "6.15 ×10⁻⁶ cm/s"}
{"SMILES": "N#Cc1ccc(C[C@H](Nc2ncc(-c3ccc(F)cc3)o2)C(=O)N2CCc3ccccc32)cc1", "conditions": "100 µM, 2 h", "Papp A→B": "10.6 ×10⁻⁶ cm/s"}
{"SMILES": "C[C@@H]1O[C@@H](OC[C@H]2O[C@@H](Oc3c(-c4ccc(O)c(O)c4)oc4cc(O)cc(O)c4c3=O)[C@H](O)[C@@H](O)[C@@H]2O)[C@H](O)[C@H](O)[C@H]1O", "conditions": "200 µg/mL", "Papp A→B": "0.293 ×10⁻⁶ cm/s"}
{"SMILES": "Cc1ccc2[nH]c(=S)n(Cc3cccnc3)c(=O)c2c1", "conditions": "10 µM, 90 min, pH 7.4", "Papp A→B": "35.4 ×10⁻⁶ cm/s"}
{"SMILES": "CCCCCOC(=O)Nc1nc(=O)n([C@@H]2O[C@H](C)[C@@H](O)[C@H]2O)cc1F", "conditions": "4 h", "Papp A→B": "3.24 ×10⁻⁶ cm/s"}
{"SMILES": "O=c1cc(-c2ccccc2)oc2cc(O)c(O)c(O)c12", "conditions": "100 µg/mL, 2 h", "Papp A→B": "9.23 ×10⁻⁶ cm/s"}
{"SMILES": "C[C@H]1[C@H](NC(=O)/C(=N\\OC(C)(C)C(=O)O)c2csc(N)n2)C(=O)N1S(=O)(=O)O", "conditions": "5 µM, 2 h", "Papp A→B": "0.09 ×10⁻⁶ cm/s"}
{"SMILES": "C[C@H]1O[C@@H](O[C@H]2[C@@H](O)C[C@H](O[C@H]3[C@@H](O)C[C@H](O[C@H]4CC[C@@]5(C)[C@H](CC[C@@H]6[C@@H]5C[C@@H](O)[C@]5(C)[C@@H](C7=CC(=O)OC7)CC[C@]65O)C4)O[C@@H]3C)O[C@@H]2C)C[C@H](O)[C@@H]1O", "conditions": "10 µM, 2 h", "Papp A→B": "0.48 ×10⁻⁶ cm/s"}
{"SMILES": "Oc1cc(O)c2c(c1)O[C@H](c1ccc(O)c(O)c1)[C@@H](O)C2", "conditions": "100 µg/mL, 2 h", "Papp A→B": "11.7 ×10⁻⁶ cm/s"}
{"SMILES": "O=c1c2cc(Cl)ccc2[nH]c(=S)n1Cc1cccnc1", "conditions": "10 µM, 90 min, pH 7.4", "Papp A→B": "17.7 ×10⁻⁶ cm/s"}
{"SMILES": "COc1ccc(-c2coc3cc(O)cc(O)c3c2=O)cc1", "conditions": "100 µg/mL, 2 h", "Papp A→B": "20.4 ×10⁻⁶ cm/s"}
{"SMILES": "COCC(=O)N1CCC[C@H](C(=O)NCc2nc(-c3ccc(C#N)cc3)cs2)C1", "conditions": "pH 7.4", "Papp A→B": "24 ×10⁻⁶ cm/s"}
{"SMILES": "Cc1ncc(Cl)cc1NCc1ccc(C(=O)N[C@@H](CC2CCCC2)C(=O)NC2CC2)s1", "conditions": "5 µM, 2 h, pH 7.4", "Papp A→B": "0.22 ×10⁻⁶ cm/s"}
{"SMILES": "CC(C)(N)COCC(=O)N1CCC[C@H](C(=O)NCc2nc(-c3ccc(C(F)(F)F)cc3)cs2)C1", "conditions": "pH 7.4", "Papp A→B": "0.18 ×10⁻⁶ cm/s"}
{"SMILES": "COc1ccccc1OCCNCC(O)COc1cccc2[nH]c3ccccc3c12 (stereo not shown)", "conditions": "5 µM, 2 h", "Papp A→B": "4.98 ×10⁻⁶ cm/s"}
{"SMILES": "COc1ccc(-c2coc3cc(O)ccc3c2=O)cc1", "conditions": "100 µg/mL, 2 h", "Papp A→B": "4.66 ×10⁻⁶ cm/s"}
{"SMILES": "N[C@@H](COCC(=O)N1CCC[C@H](C(=O)NCc2nc(-c3ccc(C(F)(F)F)cc3)cs2)C1)c1ccccc1", "conditions": "pH 7.4", "Papp A→B": "8.5 ×10⁻⁶ cm/s"}
{"SMILES": "CN(C)CC(=O)OCc1cc2[nH]c(=S)n(Cc3cccnc3)c(=O)c2cc1Cl", "conditions": "10 µM, 90 min, pH 7.4", "Papp A→B": "42.5 ×10⁻⁶ cm/s"}
{"SMILES": "O=c1c(O[C@@H]2O[C@H](CO)[C@H](O)[C@H](O)[C@H]2O)c(-c2ccc(O)c(O)c2)oc2cc(O)cc(O)c12", "conditions": "200 µg/mL", "Papp A→B": "0.349 ×10⁻⁶ cm/s"}
{"SMILES": "O=C(NCc1nc(-c2ccc(C(F)(F)F)cc2)cs1)[C@H]1CCCN(C(=O)COCCN2CCCC2)C1", "conditions": "pH 7.4", "Papp A→B": "1.8 ×10⁻⁶ cm/s"}
{"SMILES": "COC(=O)[C@H]1[C@H]2C[C@@H]3c4[nH]c5cc(OC)ccc5c4CCN3C[C@H]2C[C@@H](OC(=O)c2cc(OC)c(OC)c(OC)c2)[C@@H]1OC", "conditions": "5 µM, 2 h", "Papp A→B": "0.97 ×10⁻⁶ cm/s"}
{"SMILES": "O=C(CCc1ccc(O)cc1)c1c(O)cc(O)cc1O[C@@H]1O[C@H](CO)[C@@H](O)[C@H](O)[C@H]1O", "conditions": "100 µg/mL, 2 h", "Papp A→B": "2.94 ×10⁻⁶ cm/s"}
{"SMILES": "CCOCC(=O)N1CCC[C@H](C(=O)NCc2nc(-c3ccc(C)nc3)cs2)C1", "conditions": "pH 7.4", "Papp A→B": "15 ×10⁻⁶ cm/s"}
{"SMILES": "N#Cc1ccc(C[C@H](NC(=O)Nc2ccc(F)cc2)C(=O)N2CCc3ccccc32)cc1", "conditions": "100 µM, 2 h", "Papp A→B": "49.3 ×10⁻⁶ cm/s"}
{"SMILES": "O=c1cc(-c2ccc(O)cc2)oc2c([C@@H]3O[C@H](CO)[C@@H](O)[C@H](O)[C@H]3O)c(O)cc(O)c12", "conditions": "100 µg/mL", "Papp A→B": "0.316 ×10⁻⁶ cm/s"}
{"SMILES": "COc1cc(NC(=O)Cn2cc(Cl)c3cc(F)c(-c4cnn(C)c4)cc32)cc(OC)c1OC", "Papp A→B": "0.08 ×10⁻⁶ cm/s"}
{"SMILES": "COCC(=O)OCc1cc2[nH]c(=S)n(Cc3cccnc3)c(=O)c2cc1Cl", "conditions": "10 µM, 90 min, pH 7.4", "Papp A→B": "0.2 ×10⁻⁶ cm/s"}
{"SMILES": "O=c1c(-c2ccc(O)cc2)coc2cc(O)ccc12", "conditions": "100 µg/mL, 2 h", "Papp A→B": "27.4 ×10⁻⁶ cm/s"}
{"SMILES": "CN(C)CCc1c[nH]c2ccc(C[C@H]3COC(=O)N3)cc12", "conditions": "5 µM, 2 h", "Papp A→B": "0.56 ×10⁻⁶ cm/s"}
{"SMILES": "COc1cc(C2Oc3cc([C@H]4Oc5cc(O)cc(O)c5C(=O)[C@@H]4O)ccc3OC2CO)ccc1O (stereo partly shown)", "conditions": "100 µg/mL, 2 h", "Papp A→B": "19 ×10⁻⁶ cm/s"}
{"SMILES": "N=C(N)NCCCNC(=O)[C@@H]1CCCCN1C(=O)[C@@H](CC1CCCCC1)NCC(=O)O", "conditions": "5 µM, 2 h", "Papp A→B": "0.05 ×10⁻⁶ cm/s"}
{"SMILES": "COCC(=O)N1CCC[C@H](C(=O)NCc2nc(-c3ccccc3)cs2)C1", "conditions": "pH 7.4", "Papp A→B": "52 ×10⁻⁶ cm/s"}
{"SMILES": "CCOC(=O)[C@H](CCc1ccccc1)N[C@@H](C)C(=O)N1CCC[C@H]1C(=O)O", "conditions": "5 µM, 2 h", "Papp A→B": "0.13 ×10⁻⁶ cm/s"}
{"SMILES": "CC[C@]1(O)C[C@@H]2CN(CCc3c([nH]c4ccccc34)[C@@](C(=O)OC)(c3cc4c(cc3OC)N(C)[C@H]3[C@@](O)(C(=O)OC)[C@H](OC(C)=O)[C@]5(CC)C=CCN6CC[C@]43[C@@H]65)C2)C1", "conditions": "10 µM, 2 h", "Papp A→B": "1.69 ×10⁻⁶ cm/s"}
{"SMILES": "N#Cc1ccc(C[C@H](Nc2nnc(-c3ccc(F)cc3)s2)C(=O)N2CCc3ccccc32)cc1", "conditions": "100 µM, 2 h", "Papp A→B": "11.2 ×10⁻⁶ cm/s"}
{"SMILES": "Cc1c[nH]c2ncnc(N3C=C(C(=O)N4CCC[C@@H](N)C4)SCC3)c12", "conditions": "10 µM, pH 6.5", "Papp A→B": "< 0.3 ×10⁻⁶ cm/s"}
